Measurements from ChEMBL document CHEMBL3779819, “Design, synthesis and biological evaluation of LBM-A5 derivatives as potent P-glycoprotein-mediated multidrug resistance inhibitors” (Bioorg Med Chem, 2016).
Where a name gives a salt, the structure may show the parent alone.

Legend:
Type in all cases: cell-based
[1] = test system: K562/A02; test: Reversal of P-gp-mediated resistance to adriamycin in human K562/A02 cells assessed as reduction in adriamycin IC50 at 5 uM after 48 hrs by MTT assay relative to control
Procedure, shortened: (§1)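 K562/A02 cells in RPMI 1640 with 10% FBS, seeded and grown 24 h. Cells given a series of ADM concentrations with or without modulator at 5 μM for 48 h at 37 °C. MTT added for 4 h, A570 read. ADM IC50 from dose–response curves. RF = IC50 without modulator / IC50 with modulator. Triplicates, three independent repeats.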

[2] = Cytotoxicity against human K562/A02 cells assessed as cell viability after 48 hrs by MTT assay; details: K562/A02, 48 h
Procedure, shortened: (§2)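 K562 and ADM-resistant, P-gp-overexpressing K562/A02 cells seeded at 1~2×10^4 per well, grown 24 h, then given graded compound doses in medium. Exposure 48 h, 37 °C, 5% CO2. MTT added for a further 4 h, absorbance read at 570 nm. IC50 taken from dose–response curves. Each experiment run three times.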

[3] = test system: K562; test: Cytotoxicity against human K562 cells assessed as cell viability after 48 hrs by MTT assay; details: K562, 48 h; procedure, shortened: as §2
[4] = test system: K562/A02; test: Inhibition of P-gp-mediated adriamycin efflux in human K562/A02 cells assessed as intracellular adriamycin accumulation at 5 uM preincubated for 60 mins followed by adriamycin addition measured after 90 mins by flow cytometry
Procedure, shortened: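 K562/A02 cells (ADM-induced, P-gp-overexpressing) seeded at 1.5×10^5/well; modulator or 0.1% DMSO vehicle pre-incubated 60 min, then 20 μM ADM added for 90 min; cells washed three times with PBS at 4°C; retained intracellular ADM read as mean fluorescence intensity by flow cytometry; means±SD of two independent experiments.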

[5] = test system: K562/A02; test: Inhibition of P-gp-mediated adriamycin efflux in human K562/A02 cells assessed as increase in intracellular accumulation of adriamycin preincubated for 60 mins followed by adriamycin addition measured after 90 mins by flow cytometry
Procedure, shortened: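 K562/A02 cells seeded at 1.5×10^5 per well. Modulator (0.5, 2.5 or 5 μM) or 0.1% DMSO vehicle pre-incubated 60 min. ADM 20 μM then added for 90 min. Cells washed three times in PBS at 4 °C. Retained ADM read as mean fluorescence intensity by flow cytometry. Means±SD of two independent experiments.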

[6] = (§3) Reversal of P-gp-mediated resistance to adriamycin in human K562/A02 cells assessed as reduction in adriamycin IC50 after 48 hrs by MTT assay; details: K562/A02, 48 h; procedure, shortened: as §1
[7] = test system: K562/A02; test: as §3; procedure, shortened: as §1
[8] = test system: K562/A02; test: Reversal of P-gp-mediated resistance to adriamycin in human K562/A02 cells assessed as reduction in adriamycin IC50 at 1.25 uM after 48 hrs by MTT assay relative to control
Procedure, shortened: (§4)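 K562/A02 cells in RPMI 1640 with 10% FBS, grown 24 h. Cells exposed 48 h at 37 °C to graded ADM concentrations, with or without modulator at 0.078–2.5 μM. MTT added for 4 h, A570 read. Reversal fold = ADM IC50 without modulator / ADM IC50 with modulator. Three independent experiments, mean±SEM.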

[9] = test system: K562/A02; test: Reversal of P-gp-mediated resistance to adriamycin in human K562/A02 cells assessed as reduction in adriamycin IC50 at 0.625 uM after 48 hrs by MTT assay relative to control; procedure, shortened: as §4
[10] = test system: K562/A02; test: Reversal of P-gp-mediated resistance to adriamycin in human K562/A02 cells assessed as reduction in adriamycin IC50 at 0.156 uM after 48 hrs by MTT assay relative to control; procedure, shortened: as §4
[11] = test system: K562/A02; test: Reversal of P-gp-mediated resistance to adriamycin in human K562/A02 cells assessed as reduction in adriamycin IC50 at 0.31 uM after 48 hrs by MTT assay relative to control; procedure, shortened: as §4
[12] = test system: K562/A02; test: Reversal of P-gp-mediated resistance to adriamycin in human K562/A02 cells assessed as reduction in adriamycin IC50 at 0.078 uM after 48 hrs by MTT assay relative to control; procedure, shortened: as §4
[13] = test system: K562/A02; test: Potency index, ratio of verapamil to compound for inhibition of P-gp-mediated adriamycin efflux in human K562/A02 cells assessed as intracellular adriamycin accumulation at 5 uM
[14] = test system: K562/A02; test: Reversal of P-gp-mediated resistance to adriamycin in human K562/A02 cells assessed as reduction in adriamycin IC50 at 2.5 uM after 48 hrs by MTT assay relative to control; procedure, shortened: as §4

| SMILES | fold change (FC) [1] | IC50 [2] | IC50 [3] | further results |
| --- | --- | --- | --- | --- |
| CCc1ccc(OCc2cn(CCN3CCc4cc(OC)c(OC)cc4C3)nn2)cc1 | 6.1 | > 100 µM | > 100 µM | – |
| COc1cc2c(cc1OC)CN(CCc1ccc(-n3cc(COc4ccc(C)cc4)nn3)cc1)CC2 | 5.8 | > 100 µM | > 100 µM | – |
| COc1cc2c(cc1OC)CN(CCc1ccc(-n3cc(COc4ccccc4)nn3)cc1)CC2 | 31.4 | > 100 µM | > 100 µM | Flu intensity [4]: 1280; inhibition [5]: Dose-dependent effect; EC50 [6]: 0.193 µM; Activity [7]: Dose-dependent effect; fold change (FC) [8]: 16.9; fold change (FC) [9]: 11.3; fold change (FC) [10]: 2.2; fold change (FC) [11]: 7.2; fold change (FC) [12]: 1.6; Ratio [13]: 1.5; fold change (FC) [14]: 20.3 |
| COc1cc2c(cc1OC)CN(CCn1cc(COc3ccc(C)cc3C)nn1)CC2 | 4.6 | > 100 µM | > 100 µM | – |
| COc1cc2c(cc1OC)CN(CCc1ccc(-n3cc(COc4ccc(C(C)(C)C)cc4)nn3)cc1)CC2 | 9.3 | > 100 µM | 21.1 µM | – |
| COc1cccc2c1C(=O)c1c(O)c3c(c(O)c1C2=O)C[C@@](O)(C(=O)CO)C[C@@H]3O[C@H]1C[C@H](N)[C@H](O)[C@H](C)O1 [DOXORUBICIN HYDROCHLORIDE] | – | 38 µM | 6.23 µM | – |
| COc1cc2c(cc1OC)CN(CCn1cc(COc3ccc(C(C)(C)C)cc3)nn1)CC2 | 20.4 | > 100 µM | > 100 µM | – |
| COc1ccc(OCc2cn(CCN3CCc4cc(OC)c(OC)cc4C3)nn2)cc1 | 3.4 | > 100 µM | > 100 µM | – |
| COc1cc2c(cc1OC)CN(CCn1cc(COc3ccc(C)cc3)nn1)CC2 | 6.2 | > 100 µM | > 100 µM | – |
| COc1cc2c(cc1OC)CN(CCn1cc(COc3ccc4ccccc4c3)nn1)CC2 | 3.6 | > 100 µM | > 100 µM | – |
| COc1cc2c(cc1OC)CN(CCn1cc(COc3ccc(C(C)C)cc3)nn1)CC2 | 7.7 | > 100 µM | > 100 µM | – |
| COc1cc2c(cc1OC)CN(CCc1ccc(-n3cc(COc4cccc5ccccc45)nn3)cc1)CC2 | 21 | > 100 µM | > 100 µM | – |
| COc1cc2c(cc1OC)CN(CCc1ccc(-n3cc(COc4ccc(C(C)C)cc4)nn3)cc1)CC2 | 9.2 | > 100 µM | > 100 µM | – |
| COc1cc2c(cc1OC)CN(CCc1ccc(-n3cc(COc4ccccc4NC(=O)c4ccccc4)nn3)cc1)CC2 | 23 | > 100 µM | > 100 µM | EC50 [6]: 0.484 µM |
| COc1cc2c(cc1OC)CN(CCn1cc(COc3ccc(C)c(C)c3)nn1)CC2 | 9.1 | > 100 µM | > 100 µM | – |
| COc1cc2c(cc1OC)CN(CCn1cc(COc3ccc([N+](=O)[O-])cc3)nn1)CC2 | 3.1 | > 100 µM | > 100 µM | – |
| CCc1ccc(OCc2cn(-c3ccc(CCN4CCc5cc(OC)c(OC)cc5C4)cc3)nn2)cc1 | 9.1 | > 100 µM | > 100 µM | – |
| COc1cc2c(cc1OC)CN(CCn1cc(COc3ccccc3OC)nn1)CC2 | 4.1 | > 100 µM | > 100 µM | – |
| COc1cc2c(cc1OC)CN(CCc1ccc(-n3cc(COc4ccc([N+](=O)[O-])cc4)nn3)cc1)CC2 | 5.4 | > 100 µM | 49.2 µM | – |
| COc1ccc(C(=O)Nc2ccccc2C(=O)Nc2ccc(CCN3CCc4cc(OC)c(OC)cc4C3)cc2)cc1OC | 30.4 | 50.1 µM | 19.6 µM | – |
| COc1ccc(OCc2cn(-c3ccc(CCN4CCc5cc(OC)c(OC)cc5C4)cc3)nn2)cc1 | 3.5 | > 100 µM | > 100 µM | – |
| COc1cc2c(cc1OC)CN(CCc1ccc(-n3cc(COc4ccc5ccccc5c4)nn3)cc1)CC2 | 8.5 | > 100 µM | > 100 µM | – |
| COc1ccc(CCN(C)CCCC(C#N)(c2ccc(OC)c(OC)c2)C(C)C)cc1OC (stereo unspecified) | – | – | 65.3 µM | – |
| COc1cc2c(cc1OC)CN(CCc1ccc(-n3cc(COc4ccc(OC(F)(F)F)cc4)nn3)cc1)CC2 | 5.9 | > 100 µM | 37.4 µM | – |
| COc1cc2c(cc1OC)CN(CCc1ccc(-n3cc(COc4ccccc4[N+](=O)[O-])nn3)cc1)CC2 | 7.4 | > 100 µM | 48.8 µM | – |
| COc1cc2c(cc1OC)CN(CCn1cc(COc3ccc(F)cc3)nn1)CC2 | 2.7 | > 100 µM | > 100 µM | – |
| COc1cc2c(cc1OC)CN(CCn1cc(COc3ccccc3C(C)(C)C)nn1)CC2 | 9.6 | > 100 µM | > 100 µM | – |
| COc1cc2c(cc1OC)CN(CCn1cc(COc3cccc4ccccc34)nn1)CC2 | 5.7 | > 100 µM | > 100 µM | – |
| COc1cc2c(cc1OC)CN(CCc1ccc(-n3cc(COc4cccc5cccnc45)nn3)cc1)CC2 | 10 | > 100 µM | 28 µM | – |
